Published values pooled from the literature.
Lines come from different studies, so protocols differ.
Target: Cytoplasmic tyrosine-protein kinase BMX (BMX, Homo sapiens, UniProt P51813)
Residues used in one study (P51813 1-675): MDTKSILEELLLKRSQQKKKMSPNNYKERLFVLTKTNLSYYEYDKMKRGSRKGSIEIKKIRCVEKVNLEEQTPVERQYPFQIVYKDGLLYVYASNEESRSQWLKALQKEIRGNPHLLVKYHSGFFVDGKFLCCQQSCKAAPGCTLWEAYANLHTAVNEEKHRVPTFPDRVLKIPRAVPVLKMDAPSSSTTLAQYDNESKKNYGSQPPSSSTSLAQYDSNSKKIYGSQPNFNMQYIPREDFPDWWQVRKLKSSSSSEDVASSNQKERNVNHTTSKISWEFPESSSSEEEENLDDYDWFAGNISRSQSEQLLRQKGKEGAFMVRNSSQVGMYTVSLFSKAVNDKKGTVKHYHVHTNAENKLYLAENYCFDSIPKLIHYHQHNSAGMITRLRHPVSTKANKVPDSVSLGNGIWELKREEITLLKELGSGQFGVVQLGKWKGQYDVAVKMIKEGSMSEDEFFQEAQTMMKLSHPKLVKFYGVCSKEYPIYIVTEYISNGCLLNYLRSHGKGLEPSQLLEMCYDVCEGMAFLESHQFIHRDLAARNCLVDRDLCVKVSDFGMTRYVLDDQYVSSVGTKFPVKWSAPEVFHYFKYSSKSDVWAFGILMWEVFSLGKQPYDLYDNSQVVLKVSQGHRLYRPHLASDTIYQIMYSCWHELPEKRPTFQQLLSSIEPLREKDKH

| Compound | observed | mode | method | tested at | measurement | result |
| --- | --- | --- | --- | --- | --- | --- |
| COc1ncccc1-c1cnn2ccc(N3CCN(C(=O)OC(C)C)CC3)nc12 | binding | – | competition with immobilised ligand | 1 µM | remaining binding | 91% |
| CCn1cnc2c(Nc3cccc(Cl)c3)nc(N[C@H]3CCCC[C@H]3N)nc21 | enzyme activity | inhibitor | – | 0.5 µM | remaining activity | 90.7% |
| Cn1cncc1[C@@](O)(COc1ccc(C#N)cc1-c1ccc(OC(F)(F)F)cc1)c1ccc(C#N)cc1 | cell-free assay | – | competition with immobilised ligand | 1 µM | remaining binding | 64% |
| C#Cc1n[nH]c2c(-c3cn([C@@H](C)c4ccccn4)c(=O)[nH]c3=O)cc(F)cc12 | enzyme activity | inhibitor | – | 0.1 µM | inhibition | -1.6% |
| O=c1[nH]c2ccccc2n1C1CCN(Cc2ccc(-c3[nH]c4cc5ncnc5cc4nc3-c3ccccc3)cc2)CC1 | cell-free assay | – | – | 0.5 µM | remaining signal | 108% |
| Cc1nn(C)cc1-c1nc2c(N3CCN(Cc4ccc(Cl)cc4)CC3)c(Cl)cnc2[nH]1 | binding | – | competition with immobilised ligand | 1 µM | remaining binding | 100% |
| Cn1cc(-c2cc(F)cc(N3CCn4c(cc5c4CCCC5)C3=O)c2CO)cc(Nc2ccc(N3CCN(C4COC4)CC3)cn2)c1=O | enzyme activity | inhibitor | – | 0.1 µM | inhibition | 37% |
| C#Cc1n[nH]c2c(-c3cn([C@@H](C)c4ccccc4)c(=O)[nH]c3=O)cc(F)cc12 | enzyme activity | inhibitor | – | 0.1 µM | inhibition | -7.4% |
| Cn1cc(-c2cccc(N3CCc4c(sc5c4CC(C)(C)C5)C3=O)c2CO)cc(Nc2ccncn2)c1=O | enzyme activity | inhibitor | – | 1 µM | inhibition | 49% |
| Nc1ncc(-c2nc(N3CCOCC3)nc(N3CCOCC3)n2)c(C(F)F)n1 | binding | – | competition with immobilised ligand | 10 µM | remaining binding | 86% |
| N#CC1(c2ccccn2)CCN(Cc2cc(C(=O)O)c(=O)n3ccccc23)CC1 | cell-free assay | – | competition with immobilised ligand | 1 µM | remaining binding | 88% |
